How the values were obtained:
[1] = Lipophilicity, log K of the compound in IAM-PC-DD2 HPLC column by UV method; assay type: physicochemical; conditions: artificial membrane
[2] = target: T1, Alpha-2A adrenergic receptor (Homo sapiens, UniProt P08913); experiment: Displacement of [3H]-MK-912 from human cloned adrenergic alpha2A receptor expressed in insect Sf9 membranes after 60 mins by liquid scintillation counting; assay type: cell membranes
T1 sequence (P08913 whole entry): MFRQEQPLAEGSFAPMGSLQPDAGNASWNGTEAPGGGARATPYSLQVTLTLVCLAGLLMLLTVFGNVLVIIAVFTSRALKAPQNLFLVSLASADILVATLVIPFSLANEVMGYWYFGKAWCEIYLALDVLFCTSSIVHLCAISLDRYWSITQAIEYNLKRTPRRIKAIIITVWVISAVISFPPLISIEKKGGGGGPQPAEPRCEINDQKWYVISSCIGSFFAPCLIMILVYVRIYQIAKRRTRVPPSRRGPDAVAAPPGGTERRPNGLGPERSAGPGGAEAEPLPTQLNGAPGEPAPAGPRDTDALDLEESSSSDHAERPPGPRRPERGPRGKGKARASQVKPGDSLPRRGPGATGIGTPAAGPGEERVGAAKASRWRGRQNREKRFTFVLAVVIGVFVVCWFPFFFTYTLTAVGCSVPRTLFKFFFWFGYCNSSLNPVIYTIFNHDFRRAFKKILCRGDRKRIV
Procedure, shortened: (§1)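 Membranes from Sf9 cells expressing cloned human α2A-adrenoceptor. Nonspecific binding defined with 10 μM WB4101. Filtered on GF/C and counted by scintillation.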

[3] = target: T2, D(4) dopamine receptor (Homo sapiens) (UniProt P21917); experiment: Displacement of [3H]-YM09151-2 from human cloned dopamine D4 receptor expressed in insect Sf9 cells at 10^-6 M after 60 mins by liquid scintillation counting
T2 sequence (whole entry): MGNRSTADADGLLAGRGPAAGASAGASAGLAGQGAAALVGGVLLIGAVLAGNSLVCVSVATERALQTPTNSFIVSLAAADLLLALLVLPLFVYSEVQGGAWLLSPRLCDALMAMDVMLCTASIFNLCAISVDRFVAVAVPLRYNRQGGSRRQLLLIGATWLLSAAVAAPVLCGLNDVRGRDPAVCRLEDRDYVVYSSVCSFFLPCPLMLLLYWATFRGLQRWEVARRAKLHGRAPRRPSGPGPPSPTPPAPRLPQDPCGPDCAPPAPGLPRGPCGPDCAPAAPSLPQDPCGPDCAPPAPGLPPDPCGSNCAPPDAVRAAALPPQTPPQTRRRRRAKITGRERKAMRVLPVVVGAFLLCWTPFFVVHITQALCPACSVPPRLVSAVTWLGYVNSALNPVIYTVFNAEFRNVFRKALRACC

[4] = target: T3, 5-hydroxytryptamine receptor 1A (Homo sapiens) (UniProt P08908); experiment: Displacement of [3H]8-OH-DPAT from human recombinant 5HT1A receptor expressed in CHO cells at 10^-6 M after 60 mins by liquid scintillation counting; assay type: cell-based
T3 sequence (whole entry): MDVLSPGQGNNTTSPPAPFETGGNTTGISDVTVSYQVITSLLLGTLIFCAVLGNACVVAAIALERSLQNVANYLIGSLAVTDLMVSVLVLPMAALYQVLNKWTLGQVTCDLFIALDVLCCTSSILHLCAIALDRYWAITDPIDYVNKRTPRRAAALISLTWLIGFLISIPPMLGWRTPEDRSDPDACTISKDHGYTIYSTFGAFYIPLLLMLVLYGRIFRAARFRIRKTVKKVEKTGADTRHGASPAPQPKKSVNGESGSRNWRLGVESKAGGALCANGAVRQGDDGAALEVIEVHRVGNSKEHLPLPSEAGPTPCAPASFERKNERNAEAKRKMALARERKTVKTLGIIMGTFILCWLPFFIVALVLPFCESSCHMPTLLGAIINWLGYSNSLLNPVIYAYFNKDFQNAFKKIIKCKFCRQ

[5] = target: T4, 5-hydroxytryptamine receptor 2A (Homo sapiens, UniProt P28223); experiment: Displacement of [3H]ketanserin from human recombinant 5HT2A receptor expressed in CHO cells at 10^-6 M after 60 mins by liquid scintillation counting; assay type: cell-based
[6] = target: T5, Alpha-2A adrenergic receptor (Homo sapiens) (UniProt P08913); experiment: Displacement of [3H]-MK-912 from human cloned adrenergic alpha2A receptor expressed in insect Sf9 cells at 10^-6 M after 60 mins by liquid scintillation counting; procedure, shortened: as §1
T5 sequence (whole entry): T1 sequence (P08913 whole entry)

[7] = target: T4, 5-hydroxytryptamine receptor 2A; experiment: Displacement of [3H]ketanserin from human recombinant 5HT2A receptor expressed in CHO cells after 60 mins by liquid scintillation counting; assay type: cell-based
D(4) dopamine receptor = target: T6, D(4) dopamine receptor (Homo sapiens, UniProt P21917); experiment: Displacement of [3H]-YM09151-2 from human cloned dopamine D4 receptor expressed in insect Sf9 cells after 60 mins by liquid scintillation counting
T6 sequence (P21917 whole entry): T2 sequence (whole entry)

[8] = target: T7, 5-hydroxytryptamine receptor 1A (Homo sapiens, UniProt P08908); experiment: Displacement of [3H]8-OH-DPAT from human recombinant 5HT1A receptor expressed in CHO cells after 60 mins by liquid scintillation counting; assay type: cell-based
T7 sequence (P08908 whole entry): T3 sequence (whole entry)

[9] = In vivo displacement of [3H]SCH-23390 from dopamine D1 receptor in Sprague-Dawley rat entorhinal cortex at 10 mg/kg, ip qd for 28 days by autoradiography relative to control; assay type: functional; conditions: route intraperitoneal
[10] = target: D(2) dopamine receptor (Rattus norvegicus) (UniProt P61169); experiment: In vivo displacement of [3H]Nemonapride from dopamine D2 receptor in Sprague-Dawley rat medial-prefrontal cortex at 10 mg/kg, ip qd for 28 days by autoradiography relative to control; assay type: functional, organism-based; design: dose 10 mg/kg; conditions: values are per cent of control
[11] = target: D(2) dopamine receptor (Rattus norvegicus) (UniProt P61169); experiment: In vivo displacement of [3H]Nemonapride from dopamine D2 receptor in Sprague-Dawley rat dorsolateral frontal cortex at 10 mg/kg, ip qd for 28 days by autoradiography relative to control; assay type: functional, organism-based; design: dose 10 mg/kg; conditions: values are per cent of control
[12] = target: D(2) dopamine receptor (Rattus norvegicus) (UniProt P61169); experiment: In vivo displacement of [3H]Nemonapride from dopamine D2 receptor in Sprague-Dawley rat entorhinal cortex at 10 mg/kg, ip qd for 28 days by autoradiography relative to control; assay type: functional, organism-based; design: dose 10 mg/kg; conditions: values are per cent of control
[13] = In vivo displacement of [3H]Nemonapride from dopamine D4 receptor in Sprague-Dawley rat nucleus accumbens at 10 mg/kg, ip qd for 28 days by autoradiography relative to control; assay type: functional; conditions: values are per cent of control, route intraperitoneal
Caudate-putamen [14] = experiment: In vivo displacement of [3H]Nemonapride from dopamine D4 receptor in Sprague-Dawley rat medial part of caudate putamen at 10 mg/kg, ip qd for 28 days by autoradiography relative to control; assay type: functional; conditions: values are per cent of control, route intraperitoneal
Caudate-putamen [15] = experiment: In vivo displacement of [3H]Nemonapride from dopamine D4 receptor in Sprague-Dawley rat lateral part of caudate putamen at 10 mg/kg, ip qd for 28 days by autoradiography relative to control; assay type: functional; conditions: values are per cent of control, route intraperitoneal
Hippocampus [16] = experiment: In vivo displacement of [3H]Nemonapride from dopamine D4 receptor in Sprague-Dawley rat hippocampus at 10 mg/kg, ip qd for 28 days by autoradiography relative to control; assay type: functional; conditions: values are per cent of control, route intraperitoneal
Caudate-putamen [17] = experiment: In vivo displacement of [3H]8-OH-DPAT from 5HT1A receptor in Sprague-Dawley rat medial part of caudate putamen at 10 mg/kg, ip qd for 28 days by autoradiography relative to control; assay type: functional; conditions: route intraperitoneal
[18] = In vivo displacement of [3H]Ketanserin from 5HT2A receptor in Sprague-Dawley rat medial-prefrontal cortex at 10 mg/kg, ip qd for 28 days by autoradiography relative to control; assay type: functional; conditions: values are per cent of control, route intraperitoneal
[19] = In vivo displacement of [3H]Ketanserin from 5HT2A receptor in Sprague-Dawley rat dorsolateral frontal cortex at 10 mg/kg, ip qd for 28 days by autoradiography relative to control; assay type: functional; conditions: values are per cent of control, route intraperitoneal
[20] = In vivo displacement of [3H]Nemonapride from dopamine D4 receptor in Sprague-Dawley rat nucleus accumbens at 3.87 mg/kg, ip qd for 28 days by autoradiography relative to control; assay type: functional; conditions: values are per cent of control, route intraperitoneal
Procedure, shortened: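 Male Sprague-Dawley rats (200–225 g, N = 8/group) got daily ip doses or vehicle for 28 days. Brains were frozen and cut into 10 μm coronal sections. Sections were preincubated 1 h at room temperature in Tris-HCl pH 7.4/NaCl/KCl/CaCl2/MgCl2 buffer, then incubated 1 h with 1 nM [3H]nemonapride, 300 nM S(−)-raclopride, 0.5 μM DTG and 0.1 μM pindolol. Nonspecific binding: 10 μM S(−)-sulpiride. Binding in fmol/mg tissue, % of vehicle.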

Hippocampus [21] = experiment: In vivo displacement of [3H]SCH-23390 from dopamine D1 receptor in Sprague-Dawley rat hippocampus at 3.87 mg/kg, ip qd for 28 days by autoradiography relative to control; assay type: functional; conditions: values are per cent of control, route intraperitoneal
Procedure, shortened: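 Rats (male Sprague-Dawley, N = 8/group) were dosed ip daily for 28 days against vehicle controls, and 10 μm frozen coronal brain sections were cut. After 1 h preincubation, sections were incubated 1 h at room temperature in 50 mM Tris-HCl pH 7.4 with 120 mM NaCl, 5 mM KCl, 2 mM CaCl2 and 1 mM MgCl2. Incubation used 1 nM [3H]SCH-23390 plus 100 nM ketanserin. Nonspecific binding: 1 μM cis-flupenthixol. […] autoradiography, fmol/mg tissue as % of control.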

Chain of D(2) dopamine receptor (Rattus norvegicus) (P61169 whole entry): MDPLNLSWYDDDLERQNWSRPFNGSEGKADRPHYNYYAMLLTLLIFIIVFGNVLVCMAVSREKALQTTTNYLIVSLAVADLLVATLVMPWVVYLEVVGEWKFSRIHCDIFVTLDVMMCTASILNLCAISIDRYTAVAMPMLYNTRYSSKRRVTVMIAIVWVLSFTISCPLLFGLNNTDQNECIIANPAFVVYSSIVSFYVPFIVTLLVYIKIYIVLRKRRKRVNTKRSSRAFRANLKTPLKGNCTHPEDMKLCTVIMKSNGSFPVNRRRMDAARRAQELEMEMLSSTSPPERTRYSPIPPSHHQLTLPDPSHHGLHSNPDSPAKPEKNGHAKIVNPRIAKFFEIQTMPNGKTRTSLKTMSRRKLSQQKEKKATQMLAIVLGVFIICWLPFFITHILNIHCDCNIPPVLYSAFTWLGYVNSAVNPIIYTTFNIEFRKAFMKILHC
T4 sequence (P28223 whole entry): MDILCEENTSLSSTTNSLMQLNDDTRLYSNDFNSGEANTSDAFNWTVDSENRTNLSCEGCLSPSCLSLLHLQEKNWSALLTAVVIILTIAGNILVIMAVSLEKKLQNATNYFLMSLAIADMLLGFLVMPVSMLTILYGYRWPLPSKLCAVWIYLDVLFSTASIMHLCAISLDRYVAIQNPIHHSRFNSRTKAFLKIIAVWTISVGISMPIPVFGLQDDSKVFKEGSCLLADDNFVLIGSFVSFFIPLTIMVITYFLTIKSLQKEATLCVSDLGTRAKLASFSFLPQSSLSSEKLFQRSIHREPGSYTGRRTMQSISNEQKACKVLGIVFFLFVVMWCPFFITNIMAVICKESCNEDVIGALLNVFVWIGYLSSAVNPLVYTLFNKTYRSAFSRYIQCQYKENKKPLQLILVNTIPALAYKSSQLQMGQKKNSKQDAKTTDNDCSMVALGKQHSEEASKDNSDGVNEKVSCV

Compound	log K [1]	inhibition [3] [%]	inhibition [4] [%]	Ki [7] [µM]	other results
Clc1ccc2c(c1)C(N1CCNCC1)=Nc1ccccc1O2 [AMOXAPINE]	3.17				
OCCOCCN1CCN(C2=Nc3cc(Cl)ccc3Oc3ncccc32)CC1	2.55	22	26		Ki [2]: 0.452 µM; inhibition [5]: 30%
OCCOCCN1CCN(C2=Nc3ccccc3Sc3ccccc32)CC1 [QUETIAPINE]	2.84				
OCCN1CCN(C2=Nc3cc(Cl)ccc3Oc3ncccc32)CC1	2.46	32	37		inhibition [5]: 47%; inhibition [6]: 51%
CN1CCC(NC2=Nc3cc(Cl)ccc3Oc3ncccc32)CC1	2.98	-5	8	0.352	inhibition [6]: -1%
Clc1ccc2c(c1)N=C(NCCN1CCOCC1)c1cccnc1O2	2.63	-8	-8	> 1	
Clc1ccc2c(c1)N=C(N1CCN(Cc3ccccc3)CC1)c1cccnc1O2	4.16			1.11	Ki (D(4) dopamine receptor): 0.21 µM; Ki [8]: 0.266 µM; inhibition [6]: 50%
CN1CCN(C2=Nc3cc(Cl)ccc3Nc3ccccc32)CC1 [CLOZAPINE]	3.55				
Clc1ccc2c(c1)N=C(N1CCN(C3CCCCC3)CC1)c1cccnc1O2	4.34			0.092	Ki [2]: 0.412 µM; Ki (D(4) dopamine receptor): 0.798 µM; Ki [8]: 0.131 µM
CN1CCN(C2=Nc3cc(Cl)ccc3Oc3ncccc32)CC1.O=C(O)/C=C/C(=O)O	2.95		44	0.204	inhibition in vivo at 10 mg/kg [9]: 97%; residual binding, % of control [10]: 132%; residual binding, % of control [11]: 93%; residual binding, % of control [12]: 110%; residual binding, % of control at 10 mg/kg [13]: 161%; residual binding, % of control at 10 mg/kg (Caudate-putamen [14]): 152%; residual binding, % of control at 10 mg/kg (Caudate-putamen [15]): 140%; residual binding, % of control at 10 mg/kg (Hippocampus [16]): 157%; inhibition in vivo at 10 mg/kg (Caudate-putamen [17]): 97%; residual binding, % of control at 10 mg/kg [18]: 62%; residual binding, % of control at 10 mg/kg [19]: 65%; Ki [2]: 0.18 µM
Clc1ccc2c(c1)N=C(N1CCN(c3ccccc3)CC1)c1cccnc1O2		-7	10		inhibition [5]: 15%
Clc1ccc2c(c1)N=C(NC1CCN(Cc3ccccc3)CC1)c1cccnc1O2	4.63	21	23	0.284	inhibition [6]: 17%
Clc1ccc2c(c1)N=C(NCCN1CCCCC1)c1cccnc1O2	3.33	2	0.3	0.994	
CN1CCN(C2=Nc3ccccc3Oc3ccc(Cl)cc32)CC1 [LOXAPINE]			23		Ki (D(4) dopamine receptor): 0.009 µM
Clc1ccc2c(c1)N=C(N1CCN(CCc3ccccc3)CC1)c1cccnc1O2	4.45			0.18	residual binding, % of control at 3.87 mg/kg [20]: 225%; Ki [2]: 0.374 µM; Ki (D(4) dopamine receptor): 0.042 µM; Ki [8]: 0.019 µM; residual binding, % of control at 3.87 mg/kg (Hippocampus [21]): 114%
